Experimental data gathered from unrelated publications.
Converted amounts (≈) assume the structure as drawn.

SMILES | target or system | assay | test system | conditions | endpoint | result
CN[C@H](CC(C)C)C(=O)N[C@H]1C(=O)N[C@@H](CC(N)=O)C(=O)N[C@H]2C(=O)N[C@H]3C(=O)N[C@H](C(=O)N[C@H](C(=O)O)c4cc(O)cc(O)c4-c4cc3ccc4O)[C@H](O)c3ccc(c(Cl)c3)Oc3cc2cc(c3O[C@@H]2O[C@H](CO)[C@@H](O)[C@H](O)[C@H]2O[C@H]2C[C@](C)(N)[C@H](O)[C@H](C)O2)Oc2ccc(cc2Cl)[C@H]1O | Streptococcus pneumoniae | microbial growth | PRSP | clinical isolate | MIC90 | 1 µg/mL
CC1(C)S[C@@H]2[C@H](NC(=O)[C@H](N)c3ccc(O)cc3)C(=O)N2[C@H]1C(=O)O | Vibrio vulnificus | microbial growth, broth dilution |  |  | MIC90 | 3 µM
CC1(C)C[C@H]2[C@H]1CC[C@]1(C)CCC[C@@]2(NS(=O)(=O)C(C)(C)C)C1 | HT-29 | cell growth or viability, CCK-8 |  | 10 µM | inhibition | < 50%
COc1ccc(C=NNC(=O)CSc2nc3c(C)cccc3c(=O)n2-c2ccccc2)cc1OS(C)(=O)=O | Klebsiella pneumoniae | microbial growth, well diffusion |  | 20 µg/mL | inhibition zone | 2 mm
CC(=O)NC[C@H]1CN(c2ccc(N3CCOCC3)c(F)c2)C(=O)O1 | Streptococcus pneumoniae | microbial growth | PRSP | clinical isolate | MIC90 | 2 µg/mL
CC1(C)C[C@H]2[C@H]1CC[C@]1(C)CCC[C@@]2(n2cc(C(=O)N3CCNCC3)nn2)C1 | HT-29 | cell growth or viability, CCK-8 |  | 10 µM | inhibition | 91.6%
Cc1nc(Nc2ncc(C(=O)Nc3c(C)cccc3Cl)s2)cc(N2CC[C@H](O)C2)n1 | CA46 | cell growth or viability, ATP luminescence |  | 10 µM, 72 h | inhibition | 56%
CC1(C)C[C@H]2[C@H]1CC[C@]1(C)CCC[C@@]2(n2cc(C(=O)NCCN)nn2)C1 | HT-29 | cell growth or viability, CCK-8 |  | 50 µM | inhibition | 78.3%
CCS(=O)(=O)Oc1ccc(C=NNC(=O)CSc2nc3ccc(Cl)cc3c(=O)n2-c2ccccc2)cc1 | Klebsiella pneumoniae | microbial growth, well diffusion |  | 20 µg/mL | inhibition zone | 2 mm
CC[C@H]1OC(=O)[C@H](C)[C@@H](O[C@H]2C[C@@](C)(OC)[C@@H](O)[C@H](C)O2)[C@H](C)[C@@H](O[C@@H]2O[C@H](C)C[C@H](N(C)C)[C@H]2O)[C@](C)(O)C[C@@H](C)/C(=N\OCOCCOC)[C@H](C)[C@@H](O)[C@]1(C)O | Streptococcus pneumoniae | microbial growth |  | clinical isolate | MIC90 | 4 µg/mL
CC1(C)C[C@H]2[C@H]1CC[C@]1(C)CCC[C@@]2(n2cc(C(=O)NC3CCNCC3)nn2)C1 | HT-29 | cell growth or viability, CCK-8 |  | 10 µM | inhibition | 68.1%
CCS(=O)(=O)Oc1cc(C=NNC(=O)CSc2nc3ccc(Cl)cc3c(=O)n2-c2ccccc2)ccc1OC | Klebsiella pneumoniae | microbial growth, well diffusion |  | 20 µg/mL | inhibition zone | 2 mm
COc1c(N2C[C@@H]3CCCN[C@@H]3C2)c(F)cc2c(=O)c(C(=O)O)cn(C3CC3)c12 | Streptococcus pneumoniae | microbial growth, agar dilution | ATCC49619 |  | MIC | 0.125 µg/mL (≈ 0.311 µM)
CN(C)c1ccc(C=Nn2c(-c3ccccc3)nc3ccc(Cl)cc3c2=O)cc1 | LLC-PK1 | cell growth or viability, MTT |  | 72 h | IC50 | 62.8 µM
CC1(C)C[C@H]2[C@H]1CC[C@]1(C)CCC[C@@]2(n2cc(-c3ccc(F)cc3)nn2)C1 | HT-29 | cell growth or viability, CCK-8 |  | 10 µM | inhibition | < 50%
Cc1cccc2c(=O)n(-c3ccccc3)c(SCC(=O)NN=Cc3ccc(OS(C)(=O)=O)cc3)nc12 | Klebsiella pneumoniae | microbial growth, well diffusion |  | 20 µg/mL | inhibition zone | 3 mm
COc1ccc(C=Nn2c(-c3ccccc3)nc3ccc(Cl)cc3c2=O)cc1O | LLC-PK1 | cell growth or viability, MTT |  | 72 h | IC50 | 279 µM
CCS(=O)(=O)Oc1ccc(C=NNC(=O)CSc2nc3c(C)cccc3c(=O)n2-c2ccccc2)cc1 | Klebsiella pneumoniae | microbial growth, well diffusion |  | 20 µg/mL | inhibition zone | 2 mm
CC1(C)S[C@@H]2[C@H](NC(=O)[C@H](N)c3ccccc3)C(=O)N2[C@H]1C(=O)O | Streptococcus pneumoniae | microbial growth, agar dilution | ATCC49619 |  | MIC | 0.5 µg/mL (≈ 1.43 µM)
CC1(C)C[C@H]2[C@H]1CC[C@]1(C)CCC[C@@]2(NS(=O)(=O)c2ccc(OC(F)(F)F)cc2)C1 | HT-29 | cell growth or viability, CCK-8 |  | 50 µM | inhibition | 75.9%
COc1cc(C=NNC(=O)CSc2nc3ccc(Cl)cc3c(=O)n2-c2ccccc2)ccc1OS(C)(=O)=O | Klebsiella pneumoniae | microbial growth, well diffusion |  | 20 µg/mL | inhibition zone | 2 mm
C=C[C@]1(C)C[C@@H](OC(=O)CS[C@@H]2C[C@H]3CC[C@@H](C2)N3C)[C@]2(C)[C@H](C)CC[C@]3(CCC(=O)[C@H]32)[C@@H](C)[C@@H]1O | Streptococcus pneumoniae | microbial growth, agar dilution | ATCC49619 |  | MIC | 0.0312 µg/mL (≈ 0.0604 µM)
CC1(C)C[C@H]2[C@H]1CC[C@]1(C)CCC[C@@]2(NS(C)(=O)=O)C1 | HT-29 | cell growth or viability, CCK-8 |  | 10 µM | inhibition | < 50%
CCCS(=O)(=O)Oc1cc(C=NNC(=O)CSc2nc3c(C)cccc3c(=O)n2-c2ccccc2)ccc1OC | Klebsiella pneumoniae | microbial growth, well diffusion |  | 20 µg/mL | inhibition zone | 2 mm
O=c1c2cc(Cl)ccc2nc(-c2ccccc2)n1N=Cc1c(F)cccc1Cl | LLC-PK1 | cell growth or viability, MTT |  | 72 h | IC50 | 46.4 µM
CCS(=O)(=O)Oc1cc(C=NNC(=O)CSc2nc3c(C)cccc3c(=O)n2-c2ccccc2)ccc1OC | Klebsiella pneumoniae | microbial growth, well diffusion |  | 20 µg/mL | inhibition zone | 3 mm
CC1(C)C[C@H]2[C@H]1CC[C@]1(C)CCC[C@@]2(n2cc(CN3CCOCC3)nn2)C1 | HT-29 | cell growth or viability, CCK-8 |  | 50 µM | inhibition | 45%
